Measurements collected from several papers.
Protocols differ between the studies behind these lines.
Target: Dual specificity tyrosine-phosphorylation-regulated kinase 2 (DYRK2, Homo sapiens, UniProt Q92630)
Observed: enzyme activity
Action: inhibitor
Sequence (Q92630 1-601, as in one of the studies): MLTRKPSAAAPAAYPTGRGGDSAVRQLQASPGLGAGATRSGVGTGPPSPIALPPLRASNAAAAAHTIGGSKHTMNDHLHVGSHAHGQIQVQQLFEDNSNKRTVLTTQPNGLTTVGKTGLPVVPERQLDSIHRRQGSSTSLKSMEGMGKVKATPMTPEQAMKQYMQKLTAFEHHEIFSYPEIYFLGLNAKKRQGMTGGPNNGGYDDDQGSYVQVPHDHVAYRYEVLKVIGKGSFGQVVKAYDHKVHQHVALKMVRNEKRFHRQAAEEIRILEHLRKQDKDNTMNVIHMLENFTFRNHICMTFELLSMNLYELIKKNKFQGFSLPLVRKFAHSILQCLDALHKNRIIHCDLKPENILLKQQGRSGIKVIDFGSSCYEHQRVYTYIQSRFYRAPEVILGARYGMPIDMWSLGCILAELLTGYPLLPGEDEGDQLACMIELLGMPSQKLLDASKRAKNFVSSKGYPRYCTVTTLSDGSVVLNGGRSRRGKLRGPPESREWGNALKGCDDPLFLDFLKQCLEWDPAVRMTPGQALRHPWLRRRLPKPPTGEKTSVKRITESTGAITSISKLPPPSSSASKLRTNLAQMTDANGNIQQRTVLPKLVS

Structure (SMILES) | assay | setting | remaining activity [%]
Cn1c(=O)n(-c2ccc(C(C)(C)C#N)cc2)c2c3cc(-c4cnc5ccccc5c4)ccc3ncc21 |  | 10 µM | 79
CCCOc1ccc(OC)c(F)c1C(=O)c1ccc(C(=O)N[C@@H]2CNC[C@H]2NC(=O)c2ccc3[nH]ncc3c2)cc1 |  | 10 µM | 92
O=C(O)c1ccc2c(c1)nc(NCCc1cccc(F)c1)c1ccncc12 | radiometric | 1 µM | 17
CC(C)(C)C(=O)c1sc(NC2CCCCC2)nc1N |  | 10 µM | 90
COc1cc(Nc2cnc(C#N)c(O[C@H](C)CN(C)C)n2)ncc1-c1cnn(C)c1 | radiometric | 1 µM | 100
Cc1sc(C(=O)NC2COC2)cc1-n1cc(NC(=O)Nc2c(F)cccc2Cl)cn1 |  | 10 µM | 96.3
CC(C)(O)[C@H]1CC[C@H](Nc2ccc3ncc(-c4cccc(C(F)(F)F)c4)n3n2)CC1 |  | 1 µM | 59.7
O=C(Nc1cnn(-c2csc(C(=O)NC3COC3)c2)c1)Nc1c(F)cccc1Cl |  | 5 µM | 93.6
O=C(O)c1ccc2c(c1)nc(Nc1ccc3ccccc3c1)c1ccncc12 | radiometric | 1 µM | 18
Nc1nc(Nc2ccccc2)sc1C(=O)c1c(F)cccc1F |  | 10 µM | 79
COc1cccc(CCNc2nc3cc(C(=O)O)ccc3c3cnccc23)c1 | radiometric | 1 µM | 19
FC(F)c1nc2ccccc2n1-c1nc(N2CCOCC2)nc(N2CCOCC2)n1 |  | 10 µM | 93
